Compound activity (PubChem BioAssay)
Rows were chosen to be rich in hits. Some 1.4% of all compounds tested hit in one or more screens of this group.
Glyco luc inh: blocks N-linked glycosylation in D54 reporter cells | D54 ERlucT glycosylation luciferase reporter, 24 h; percent of 100 nM tunicamycin response | reporter increase, % at 12.5 µM | 360,000 tested, 0.23% active | AID 588692;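 active = mean luciferase reporter signal, scaled so untreated is 0 and the glycosylation-blocking control 100, at or above a set limit in every replicate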;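 note: luciferase carries N-glycosylation sites so blocking glycosylation raises the light; 0% = median of neutral control wells and 100% = median of 100 nM tunicamycin wells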
Vif imaging: HIV Vif inhibition; inhibition, % at 7.49 µM; HEK293T cells, Vif self-association by quenched fluorescence, imaging, 24 h; 340,000 tested, 0.35% active; AID 602346; in the data active = inhibition above about 50%, passing the limit was not always enough
CAL PDZ FP-1: inhibitors of human CAL PDZ peptide binding; Q9HD26; purified CAL PDZ, TMR-peptide fluorescence polarization, 1 h; inhibition, % at 20 µM; 330,000 tested, 0.02% active;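 active = highest replicate inhibition of at least 40%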;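 note: plate controls were DMSO neutral control wells for no effect and unlabeled competitor peptide control wells for full effect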
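Test system: purified CerCALP PDZ construct; Compound dosing: one concentration, 20 µM compound; Also added: TMR-labelled reporter peptide T*-PRC34 bound in PDZ groove; Read-out: inhibition from polarization loss; Controls: unlabelled peptide and DMSO controls; Signal: FP readout, S and P plane fluorescence; Incubation: 1 h at RT.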
CDK5 inh: blocks human CDK5/p35 kinase activity. Q00535+Q15078. Recombinant CDK5/p35, ADP-Glo luminescence, 60 min. inhibition, % at 10 µM. 330,000 tested, 0.01% active. AID 488839;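 active = highest replicate inhibition of at least 50% and at least 75% of replicates reaching 50%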;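 note: plate controls were DMSO neutral control for no effect and GW8510 at 10 µM for full effect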
Target sequence (Q00535 whole entry, looked up): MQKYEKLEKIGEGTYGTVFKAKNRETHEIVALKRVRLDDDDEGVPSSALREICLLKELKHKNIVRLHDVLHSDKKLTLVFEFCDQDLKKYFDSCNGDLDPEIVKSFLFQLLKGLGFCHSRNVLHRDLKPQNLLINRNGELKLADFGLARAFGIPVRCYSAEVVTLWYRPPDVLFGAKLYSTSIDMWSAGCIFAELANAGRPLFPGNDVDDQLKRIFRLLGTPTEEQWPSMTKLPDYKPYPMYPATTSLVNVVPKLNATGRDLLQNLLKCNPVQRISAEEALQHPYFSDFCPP
Target sequence (Q15078 whole entry, looked up): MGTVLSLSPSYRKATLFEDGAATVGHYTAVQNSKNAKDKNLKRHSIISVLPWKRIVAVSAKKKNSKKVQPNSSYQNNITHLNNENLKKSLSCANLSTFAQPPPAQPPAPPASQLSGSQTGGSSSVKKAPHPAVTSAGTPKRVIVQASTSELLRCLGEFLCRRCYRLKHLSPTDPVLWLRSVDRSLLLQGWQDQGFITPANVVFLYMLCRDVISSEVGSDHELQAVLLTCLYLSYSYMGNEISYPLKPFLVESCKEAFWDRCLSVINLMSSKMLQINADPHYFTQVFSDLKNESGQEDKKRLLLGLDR
PvdQ inh: P. aeruginosa PvdQ acylase inhibition | inhibition, % at 10 µM | 340,000 tested, 0.063% active | purified PvdQ acylase, fluorescence plate reader | AID 488965; in the data active = inhibition above about 30%, passing the limit was not always enough;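 note: 0% = vehicle neutral wells and 100% = reference inhibitor wells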
CAL PDZ FP-2: inhibitors of human CAL PDZ peptide binding | 300,000 tested, 0.92% active | purified CAL PDZ, TMR-peptide fluorescence polarization, 1 h | Q9HD26 | inhibition, % at 24.9 µM;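 active = mean inhibition of at least 30% with at least half of replicates also reaching 30%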;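 note: 0% = DMSO neutral control and 100% = excess unlabeled competitor peptide PRC23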
Active calls of the source: *; nt = no result shown; + = active, no number.

SMILES	Glyco luc inh	Vif imaging	CAL PDZ FP-1	CDK5 inh	PvdQ inh	CAL PDZ FP-2
COc1ccc(CCN2CCCC(CN(C)Cc3cc(Cl)c(O)c(OC)c3)C2)cc1 (stereo unspecified)	-2.6	5.9	-0.7	1.1	-13.0	-7.8
CC(=NNC(=O)c1cc(C)oc1C)c1ccc(Br)s1	-0.8	52.2*	-0.1	0.3	1.6	-5.8
CC(C)Sc1nnc(NC(=O)c2ccco2)s1	-2.9	-4.6	7.7	1.4	-5.7	55.9*
Clc1ccc(-c2nnc(-c3ccco3)o2)cc1	-0.7	nt	-4.4	0.4	58.2*	-0.1
CC(C)n1cnc2c(Nc3ccc(C(=O)O)cc3)nc(Cl)nc21	0.0	6.2	1.3	34.3	-12.0	0.5
O=S1(=O)C=C[C@@H](COCc2ccccc2)N1Cc1ccc(Br)cc1	1.3	nt	nt	nt	nt	nt
O=C(CSc1nnc(-c2c[nH]c3ccccc23)o1)NCC1CCCO1 (stereo unspecified)	3.2	5.3	-1.4	0.0	-14.9	44.0*
CCOC(=O)C1CCCN(C(=O)CN2C(=O)c3ccccc3S2(=O)=O)C1 (stereo unspecified)	1.7	-2.1	-0.3	0.1	-9.9	-2.2
O=S(=O)(Nc1nc2ccccc2nc1NCc1ccco1)c1ccc(Cl)cc1	-0.7	62.0*	-0.6	-1.0	-10.3	1.4
CN(C)C1(CNC(=O)Nc2ccccc2)CCCCC1	1.0	9.8	-1.5	0.7	-9.7	-4.1
C[C@@H]1CN([C@@H](C)CO)S(=O)(=O)c2ccc(Br)cc2O[C@H]1CN(C)C(=O)Nc1ccc2c(c1)OCO2	1.2	-3.2	nt	nt	nt	nt
Cc1cc2nc(-c3ccncc3)cc(C(F)(F)F)n2n1	0.5	9.5	-1.3	0.3	4.0	3.6
CCN(CCO)Cc1csc2ccc(C(C)(C)C)cc12	-5.3	-17.2	-0.7	1.0	-16.8	56.8*
CN(C)S(=O)(=O)c1ccc(NC(=O)CN2CCCCCC2)cc1	-1.5	-0.4	-0.3	3.8	-13.3	132.6*
Cc1cc(C)c(S(=O)(=O)Nc2ccc3c4c(cccc24)CC3)c(C)c1	5.5	56.8*	-5.0	-8.5	1.9	0.3
O=C(NCc1ccccc1C(F)(F)F)c1cccc2c1C(=O)c1ccc(N3CCCCC3)cc1S2(=O)=O	0.4	+	0.4	1.3	-0.3	-1.0
CCOC(=O)C1=C(C)NC(C)=C(C(=O)OCC)C1C(=O)OCC(=O)NCc1ccccc1	0.8	0.8	-0.6	1.0	-14.0	nt
O=C(CSc1nncs1)NCc1ccc(F)cc1	1.9	50.9*	-2.9	2.1	16.0	0.3
O=c1ccn([C@@H]2O[C@H](CNCc3ccccc3)[C@@H](O)[C@H]2O)c(=O)[nH]1	1.5	7.5	nt	nt	nt	nt
CC(=O)c1ccc(S(=O)(=O)Nc2ccc(Cl)c(S(=O)(=O)N3CCCC3)c2)cc1	2.2	-4.3	-0.3	-1.2	-17.6	63.1*
O=C(CN1C(=O)CSc2ccc(S(=O)(=O)N3CCCCC3)cc21)NCc1ccccc1	-0.4	-23.5	-1.8	0.2	-7.1	-3.8
O=C(NNC(=O)c1ccc[nH]1)Nc1cccc(C(F)(F)F)c1	0.6	-3.0	-0.7	-0.4	-13.4	71.0*
CSc1ncccc1C(=O)N1CCN(S(=O)(=O)c2ccc3c(c2)OCCO3)CC1	5.4	0.3	0.1	-2.7	-14.6	-3.4
O=C(Nc1cccc2nsnc12)c1cc2c(cc1Cl)Sc1nccn1S2(=O)=O	1.4	-6.4	-1.4	-5.5	-2.5	-2.1
CCOc1ccc(NC(=O)CNc2cccc(S(=O)(=O)N3CCCCCC3)c2)cc1OCC	-3.4	-22.3	-0.2	-2.1	-13.0	-5.7
SMILES	Glyco luc inh	Vif imaging	CAL PDZ FP-1	CDK5 inh	PvdQ inh	CAL PDZ FP-2
CCNC(=O)COc1ccc2ccccc2c1	0.9	8.1	0.8	-2.8	35.3*	0.0
Cc1ccc(NC(=O)CCC(=O)N/N=C/c2ccccc2O)cc1	-0.7	3.0	-3.3	-0.9	-17.0	-4.2
COc1ccccc1C(NC(=O)C1CCN(CCOc2ccc3ccccc3c2)CC1)c1ccccn1 (stereo unspecified)	1.6	-5.1	nt	nt	nt	nt
CCC(C)NC(=O)C1CCN(c2nc(OC)nc(OC)n2)CC1 (stereo unspecified)	-0.2	-5.6	-0.7	-0.3	2.2	-3.1
O=C(COc1ccc(-n2cnnn2)cc1)NC(=O)NCc1ccccc1	0.1	26.4	-2.0	0.3	3.5	50.0*
CCc1nnc(NC(=O)c2cc(C)nc3ccccc23)s1	4.0	-3.6	-1.2	1.0	-10.8	64.9*
CC1CCN(c2ccc3c(c2)S(=O)(=O)c2cccc(C(=O)NC4CCCCC4)c2C3=O)CC1	-4.1	50.7*	-0.1	0.6	2.8	0.7
COc1ccc(C(CNC(=O)Cc2cccs2)N(C)C)cc1 (stereo unspecified)	0.2	-1.3	-2.1	-0.1	-1.8	3.2
CN(CC(=O)Nc1ccc(Cl)c(C(F)(F)F)c1)C(=O)c1ccccc1SCC(=O)N1CCCC1	-2.2	-14.7	-1.2	0.8	0.6	-2.0
COc1cc(CN2CCc3ccccc3C2)ccc1O	93.2*	-0.7	-1.1	-0.3	-14.8	4.9
Cc1nc(-c2ccccn2)nc(N(C)c2ccccc2)c1Cl	-1.0	10.6	-1.7	-1.6	-12.2	-17.6
CSc1ncccc1C(=O)Nc1cccc(S(=O)(=O)N(C)c2ccccc2)c1	-1.7	-20.2	-2.6	-1.1	-13.2	-9.8
COC(=O)CCC(=O)N1CCOCCOCCOCC1	2.5	-3.9	-0.2	-3.4	-14.7	40.5*
COC(=O)[C@H](CC(C)C)NC(=O)NCCC1=CCCCC1	-0.6	4.7	-0.3	0.0	-21.3	75.9*
CN(C)S(=O)(=O)c1ccc(N2CCCC2)c(C(=O)Nc2ccccc2)c1	46.2*	10.3	-3.3	-4.7	-0.2	-10.7
COCCNC(=O)c1nn2c(C(F)(F)F)cc(-c3ccccc3)nc2c1Cl	2.6	105.9*	-0.1	-1.7	-7.3	-4.4
CCCCN=c1scc(-c2ccc3c(c2)NC(=O)CO3)n1N=C1CCCC1	-5.5	-17.4	nt	0.5	-4.5	-3.9
CC(C)(C)CNC(=O)c1cccc2c1C(=O)c1ccc(N3CCCC3)cc1S2(=O)=O	0.3	7.1	0.6	0.8	11.2	-3.3
O=C(CNC(=O)N1CC(=O)Nc2ccccc21)NCCCc1ccccc1	27.3*	-0.2	nt	nt	nt	nt
Cc1cc(OCc2nc(N)nc(N)c2-c2ccc(Cl)c(Cl)c2)ccc1[N+](=O)[O-]	-6.0	-16.9	0.4	0.7	14.2	-8.1
O=C(COc1ccc(-n2cnnn2)cc1)NC1CCCCC1	-1.2	-1.8	-0.6	-0.2	-11.9	0.6
COc1ccc(NC(=O)Oc2cc(C)ccc2C(C)C)cc1	0.3	4.4	-0.9	-1.2	-11.5	88.6*
Nc1nnc(N)c2ccccc12	0.7	-1.9	-0.6	-3.3	-7.0	57.2*
Cc1ccc(/C=N/N(C)S(=O)(=O)c2ccc(C)cc2)cc1	-2.2	-4.5	nt	-0.5	-15.4	49.0*
C[C@H](NC(=O)c1ncn2c1C(=O)NC[C@@H]2C)c1ccccc1	-0.7	-9.5	nt	nt	nt	nt
O=C(CCC(=O)Nc1ccc(Br)cc1)N/N=C/c1ccccc1O	-2.3	-2.2	-1.9	0.7	-3.7	+
